Experimental data from publication PMC12216437 (Scientific Reports, 2025).
In brackets after ≈: the same amount, converted by molar mass. Non-standard residues stand in square brackets, D forms with d. Residues, ends and D or L forms follow the SMILES beside them. hArg = N=C(N)NCCCC[C@H](N)C(=O)O

Key:
E. coli ATCC 8739 [1] = experiment: Resistance development assay; type: cell-based; details: for fold increase in MIC: E. coli ATCC 8739, sub-MIC exposure; for MIC: Escherichia coli, ATCC8739
E. coli ATCC 8739 [2] = experiment: Thermal and trypsin sensitivity; type: cell-based; details: for MIC, 80 °C: E. coli ATCC 8739, peptide heated at 80 °C for 10 min, no trypsin; for MBC, Control / MIC, Control: E. coli ATCC 8739, untreated peptide
LPS-binding assay = details: BC displacement, peptide 0.5-32 μM
In short: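 BODIPY-TR cadaverine displacement: LPS (25 µg/mL) preincubated with BC dye (2.5 µg/mL) for 4 h at room temperature. Peptides, with melittin as positive control, prepared at 0.5–32 µM in Tris–HCl pH 7.4 and combined with LPS–BC mixture for 1 h at 37 °C. Fluorescence read at ex 590/em 645 nm; triplicates, independent experiments.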

E. coli ATCC 8739 [3] = experiment: Cytoplasmic membrane depolarization assay; type: cell-based; details: E. coli ATCC 8739, membrane depolarisation
In short: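 E. coli ATCC 8739 washed twice and resuspended to OD600 0.05 in 5 mM HEPES (pH 7.4) with 20 mM glucose and 100 mM KCl. Cells incubated 1 h in the dark with Disc3(5) solution (20 µM). Baseline read every 1 min for 5 min ([…]/em 645 nm). Peptide at various concentrations or melittin control then added; read every 1 min for 15 min.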

E. coli ATCC 8739 [4] = experiment: Salts and serum sensitivity; type: cell-based; details: for MIC, NH4+: E. coli ATCC 8739, 6 μM NH4Cl; for MIC, Zn2+: E. coli ATCC 8739, 8 mM ZnCl2; for MBC, Serum 10% / MIC, Serum 10%: E. coli ATCC 8739, 10% FBS
[5] = tested on: Wax Moth Larvae (Galleria mellonella); experiment: In vivo toxicity in larvae; details: uninfected larvae, 4 × MIC of peptide 7, five-day observation
In short: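 Uninfected Galleria mellonella larvae (250 ± 20 mg), ten per group, given test compound at 4 × MIC; PBS as vehicle-only group. Kept at 24 °C and survival scored every 24 h for five days.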

[6] = E. coli ATCC 8739, 2.5 mM CaCl2

With `CO/N=C(\C(=O)N[C@@H]1C(=O)N2C(C(=O)O)=C(COC(C)=O)CS[C@H]12)c1csc(N)n1` [Cefotaxime] the “fold increase in MIC” value (E. coli ATCC 8739 [1]; twenty passages (twenty days)) was 32 fold and the MIC (E. coli ATCC 8739 [1]) was 1 µM (≈ 0.455 µg/mL).

In the case of `CNC(C)C1CCC(N)C(OC2C(N)CC(N)C(OC3OCC(C)(O)C(NC)C3O)C2O)O1` (stereo not drawn) [Gentamicin], the “fold increase in MIC” value (E. coli ATCC 8739 [1]; twenty passages (twenty days)) is reported as 32 fold and the MIC (E. coli ATCC 8739 [1]) is reported as 2 µM (≈ 0.955 µg/mL).

With `CC[C@H](C)[C@H](NC(=O)CN)C(=O)NCC(=O)N[C@@H](C)C(=O)N[C@H](C(=O)N[C@@H](CC(C)C)C(=O)N[C@@H](CCCCN)C(=O)N[C@H](C(=O)N[C@@H](CC(C)C)C(=O)N[C@H](C(=O)N[C@H](C(=O)NCC(=O)N[C@@H](CC(C)C)C(=O)N1CCC[C@H]1C(=O)N[C@@H](C)C(=O)N[C@@H](CC(C)C)C(=O)N[C@H](C(=O)N[C@@H](CO)C(=O)N[C@@H](Cc1c[nH]c2ccccc12)C(=O)N[C@H](C(=O)N[C@@H](CCCCN)C(=O)N[C@@H](CCCNC(=N)N)C(=O)N[C@@H](CCCCN)C(=O)N[C@@H](CCCNC(=N)N)C(=O)N[C@@H](CCC(N)=O)C(=O)N[C@@H](CCC(N)=O)C(N)=O)[C@@H](C)CC)[C@@H](C)CC)[C@@H](C)O)[C@@H](C)O)C(C)C)C(C)C` [Melittin] the “fold increase of MIC and MBC values” (E. coli ATCC 8739 [2]; E. coli ATCC 8739, 0.25 mg/mL trypsin) was 32 fold, the MIC, 80 °C (E. coli ATCC 8739 [2]) was 2 µM (≈ 5.69 µg/mL) and the MBC, Control (E. coli ATCC 8739 [2]) was 2 µM (≈ 5.69 µg/mL). The MIC, Control (E. coli ATCC 8739 [2]) was 2 µM (≈ 5.69 µg/mL), the “concentration at which LPS-binding affinity peaked” value (LPS-binding assay) was 16 µM and the “concentration at maximum Disc3(5) fluorescence” value (E. coli ATCC 8739 [3]) was 2 µM. The “incubation time to maximum Disc3(5) fluorescence” value (E. coli ATCC 8739 [3]) was 3 min.

In the case of `CCn1cc(C(=O)O)c(=O)c2cc(F)c(N3CCNCC3)cc21` [Norfloxacin], the “fold increase in MIC” value (E. coli ATCC 8739 [1]; twenty passages (twenty days)) is reported as 512 fold and the MIC (E. coli ATCC 8739 [1]) is reported as 0.25 µM (≈ 0.0798 µg/mL).

`C[C@H](NC(=O)[C@H](Cc1c[nH]c2ccccc12)NC(=O)CNC(=O)[C@H](CCCNC(=N)N)NC(=O)[C@H](Cc1c[nH]c2ccccc12)NC(=O)[C@H](Cc1c[nH]c2ccccc12)NC(=O)[C@H](CO)NC(=O)[C@H](CO)NC(=O)[C@H](Cc1c[nH]c2ccccc12)NC(=O)CN)C(=O)N[C@@H](CCCCN)C(=O)N[C@@H](Cc1c[nH]c2ccccc12)C(=O)N[C@@H](C)C(=O)N[C@@H](CO)C(=O)N[C@@H](CCCCN)C(=O)NCC(=O)N[C@@H](Cc1c[nH]c2ccccc12)C(=O)NCC(=O)N[C@@H](CCCCN)C(N)=O` [Peptide 6, [Trp^2,5,6,9,12,17]-des-(Asp20-Cys37)-E2P] (H-GWSSWWRGWAKWASKGWGK-NH2) gave an MIC, NH4+ (E. coli ATCC 8739 [4]) of 4 µM, an MBC, Mg2+ (E. coli ATCC 8739 [4]; E. coli ATCC 8739, 1 mM MgCl2) of 32 µM and an MIC, Mg2+ (E. coli ATCC 8739 [4]; E. coli ATCC 8739, 1 mM MgCl2) of 32 µM. For the same molecule, the MIC, Zn2+ (E. coli ATCC 8739 [4]) was 4 µM, the MBC, Serum 10% (E. coli ATCC 8739 [4]) was 4 µM and the MIC, Serum 10% (E. coli ATCC 8739 [4]) was 4 µM. For the same molecule, the MBC, Serum 20% (E. coli ATCC 8739 [4]; E. coli ATCC 8739, 20% FBS) was 8 µM and the MIC, Serum 20% (E. coli ATCC 8739 [4]; E. coli ATCC 8739, 20% FBS) was 8 µM.

In the case of `CC[C@H](C)[C@H](NC(=O)[C@H](CO)NC(=O)[C@H](CO)NC(=O)[C@H](Cc1ccccc1)NC(=O)CN)C(=O)N[C@@H](Cc1ccccc1)C(=O)N[C@@H](CCCCNC(=N)N)C(=O)NCC(=O)N[C@H](C(=O)N[C@@H](C)C(=O)N[C@@H](CCCCNC(=N)N)C(=O)N[C@@H](Cc1ccccc1)C(=O)N[C@@H](C)C(=O)N[C@@H](CO)C(=O)N[C@@H](CCCCNC(=N)N)C(=O)NCC(=O)N[C@@H](CC(C)C)C(=O)NCC(=O)N[C@@H](CCCCNC(=N)N)C(N)=O)C(C)C` [Peptide 7, [hArg^7,11,15,19]-des-(Asp20-Cys37)-E2P] (H-GFSSIF[hArg]GVA[hArg]FAS[hArg]GLG[hArg]-NH2), the “MIC, Fe3+” value (E. coli ATCC 8739 [4]; E. coli ATCC 8739, 4 μM FeCl3) is reported as 2 µM, the MIC, NH4+ (E. coli ATCC 8739 [4]) is reported as 2 µM and the MIC, K+ (E. coli ATCC 8739 [4]; E. coli ATCC 8739, 0.5 mM KCl) is reported as 2 µM. For the same molecule, the MIC, Mg2+ (E. coli ATCC 8739 [4]; E. coli ATCC 8739, 1 mM MgCl2) was 8 µM, the MBC, Ca2+ (E. coli ATCC 8739 [4]; [6]) was 64 µM and the MIC, Ca2+ (E. coli ATCC 8739 [4]; [6]) was 64 µM. The MIC, Zn2+ (E. coli ATCC 8739 [4]) was 4 µM, the MBC, Serum 10% (E. coli ATCC 8739 [4]) was 4 µM and the MIC, Serum 10% (E. coli ATCC 8739 [4]) was 4 µM. For the same molecule, the MIC, 80 °C (E. coli ATCC 8739 [2]) was 2 µM (≈ 4.19 µg/mL), the MBC, Control (E. coli ATCC 8739 [2]) was 2 µM (≈ 4.19 µg/mL) and the MIC, Control (E. coli ATCC 8739 [2]) was 2 µM (≈ 4.19 µg/mL). The “effect on survival of larvae (toxicity)” value [5] was “did not affect the survival of the larvae”.

In the case of `CO[C@H]1/C=C/O[C@@]2(C)Oc3c(C)c(O)c4c(O)c(c(/C=N/N5CCN(C)CC5)c(O)c4c3C2=O)NC(=O)/C(C)=C\C=C\[C@H](C)[C@H](O)[C@@H](C)[C@@H](O)[C@@H](C)[C@H](OC(C)=O)[C@@H]1C` [Rifampicin], the “fold increase in MIC” value (E. coli ATCC 8739 [1]; within five passages) is reported as 512 fold and the MIC (E. coli ATCC 8739 [1]) is reported as 8 µM (≈ 6.58 µg/mL).
